The RNAGym collection of RNA variant scans (doi:10.1126/science.aae0568)
Variants at the floor of the assay were thinned out.

B1: tRNA (parent)
chain: GUUCCGUUGGCGUAAUGGUAACGCGUCUCCCUCCUAAGGAGAAGACUGCGGGUUCGAGUCCCGUACGGAACG

Variants of: B1
Assay: yeast fitness relative to wild type (ratio to wild type); higher = fitter; tRNA-Arg(CCU), competitive growth, 37 C, YPD
In short: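 Gene amplicons from the start population and from each of six end populations were read by 100-nucleotide paired-end sequencing. Those end populations came from pooled Saccharomyces cerevisiae strains carrying tRNA-Arg(CCU) gene variants at the native locus, competed in YPD at 37°C for 24 hours. Fitness relative to wild type was worked out from changes in genotype frequencies. Genotypes needed ≥ 100 starting reads, and estimates < 0.5 were set to 0.5.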

Row | Variant | yeast fitness
1 | C5A C11G G41C G68U | 0.524
2 | C5A C34G C49G U64C | ≤ 0.5
3 | C5A C11G G41C A57G | 0.554
4 | C5A C24G C31G | 0.555
5 | C5A A42C U47A C49A G51U C61U G68A | ≤ 0.5
6 | C5A C34G C49G A65G | ≤ 0.5
7 | C5A U13A U32C U35A U59C A70U | 0.547
8 | C5A C46U C49U | 0.809
9 | C5A G10C U26C G52C | ≤ 0.5
10 | C5A C60A | 0.651
11 | C5A C22G | 0.862
12 | C5A C22U | 0.79
13 | C5A C11G C24A C55U G63C | ≤ 0.5
14 | C5A G12A G48A C61U | ≤ 0.5
15 | C5A U13C C29U G56C | ≤ 0.5
16 | C5A A37C C49A G68U | ≤ 0.5
17 | C5A C22G A65C | 0.582
18 | C5A C11U C49U | ≤ 0.5
19 | C5A G17A G44C | 0.532
20 | C5A C31G A37G C62U G63C | 0.577
21 | C5A U26A A43U A65U | ≤ 0.5
22 | C5A G18A G52C | ≤ 0.5
23 | C5A G23C U32G A69U | ≤ 0.5
24 | C5A C30U G41C | ≤ 0.5

Row | Variant | yeast fitness
25 | C5A C34U C55A | ≤ 0.5
26 | C5A A21U C55A | 0.572
27 | C5A G17C A43U U59A | 0.609
28 | C5A C29U | 0.731
29 | C5A C46U U59C | 0.728
30 | C5A A40C C46U G52C A70C | ≤ 0.5
31 | C5A C11G C30G A36U C60A | ≤ 0.5
32 | C5A A15U C31G G39A A57U C60A | ≤ 0.5
33 | C5A C30A U64C | 0.547
34 | C5A G12C C34U | ≤ 0.5
35 | C5A C22G C29A G67A | 0.531
36 | C5A A15G G18C C29A U54A | ≤ 0.5
37 | C5A C33U A36G | 0.532
38 | C5A A40G C46A | 0.773
39 | C5A A20C C22A A36C A69C | ≤ 0.5
40 | C5A U8C C27U A40G C49U C55G | ≤ 0.5
41 | C5A C22U C30U G68U | ≤ 0.5
42 | C5A C29A C30G C55U C61G A65C | 0.554
43 | C5A G18C U19A C27A C33A C61G A70G | ≤ 0.5
44 | C5A C31U U35C C49G | ≤ 0.5
45 | C5A U8C C30G C31G A65C | ≤ 0.5
46 | C5A U26A C27G C30G A36U G38C C46U C49G A65U | ≤ 0.5
47 | C5A C31U A37C | 0.561
48 | C5A G23C C61G C62U C66U | ≤ 0.5

Row | Variant | yeast fitness
49 | C5A G38C | 0.732
50 | C5A G38A | 0.664
51 | C5A G39A C49U | 0.541
52 | C5A A21U C61A C62G | ≤ 0.5
53 | C5A C22U C27G C30G | ≤ 0.5
54 | C5A C24U C62U | 0.624
55 | C5A G17C C22U C60G C61U | 0.947
56 | C5A C27U A36U | ≤ 0.5
57 | C5A C29U C66U | 0.581
58 | C5A G6C A15G A40G | ≤ 0.5
59 | C5A U16A A43G U59A C61A | ≤ 0.5
60 | C5A C22A A36U A40U | ≤ 0.5
61 | C5A U8A C46G | ≤ 0.5
62 | C5A C24A | 0.727
63 | C5A G17C G39C | ≤ 0.5
64 | C5A C11G U28A A40U C55A | ≤ 0.5
65 | C5A C31A C49U | ≤ 0.5
66 | C5A G58U | 0.946
67 | C5A G17A C34A | ≤ 0.5
68 | C5A U16A C22G C30A | ≤ 0.5
69 | C5A G9A G41A U53C U64A | ≤ 0.5
70 | C5A C33U C46G | ≤ 0.5
71 | C5A C33U C46A | ≤ 0.5
72 | C5A C22U G39A U47C C61U | ≤ 0.5

Row | Variant | yeast fitness
73 | C5A A21G | 0.942
74 | C5A G17A A36G A70G | ≤ 0.5
75 | C5A G12C G18C C30A C31G U54G A65G | ≤ 0.5
76 | C5A C27U A37U | ≤ 0.5
77 | C5A U26A G51C C61G | ≤ 0.5
78 | C5A A15U C24A G25A U47C G52C | ≤ 0.5
79 | C5A A57U | 0.669
80 | C5A C33G C49U C61G A69C | ≤ 0.5
81 | C5A U16C A21C C33U A40G A43U U54G C62G | ≤ 0.5
82 | C5A A21G G23A G67C | 0.591
83 | C5A C11G G41C G48C | ≤ 0.5
84 | C5A C27U A69U | 0.711
85 | C5A G12A A37G A43C C55G G68A | ≤ 0.5
86 | C5A U13A C27G A37G | ≤ 0.5
87 | C5A C60U A65C | ≤ 0.5
88 | C5A A57G C61U | ≤ 0.5
89 | C5A U13C C29U C55U G56A | ≤ 0.5
90 | C5A C22G G25A | ≤ 0.5
91 | C5A G17C G25A U59C | ≤ 0.5
92 | C5A C22G C29A A43U G68A | ≤ 0.5
93 | C5A G39A | 0.83
94 | C5A A45U G48A G56A | 0.706
95 | C5A C31G C55A | ≤ 0.5
96 | C5A G39C C46A C60G | ≤ 0.5

Row | Variant | yeast fitness
97 | C5A U13A A20G A42C U59C | ≤ 0.5
98 | C5A U13G C24G C31A C62G U64A | ≤ 0.5
99 | C5A A21C U54C | ≤ 0.5
100 | C5A G17C A43U | 0.543
101 | C5A U13C G18A C31G C46U | ≤ 0.5
102 | C5A C27G C33A A40U G48C U54A | 0.506
103 | C5A C61G A70G | 0.585
104 | C5A G41A A57G | 0.545
105 | C5A A20U C31G C61U C66U | ≤ 0.5
106 | C5A U7A A21G C61G C66G | ≤ 0.5
107 | C5A G39C C60G C62A | ≤ 0.5
108 | C5A G58C A70C | 0.644
109 | C5A C29U A69U | 0.632
110 | C5A C24U G25C C30G G50C G56A C66U | ≤ 0.5
111 | C5A A15U C31G G39A C49U G58A G67A | ≤ 0.5
112 | C5A G17C C27G | 0.57
113 | C5A A15G G25A | 0.583
114 | C5A C22A C27G A43U C60A | ≤ 0.5
115 | C5A A45C | 0.81
116 | C5A C46U | 0.997
117 | C5A C46G | 0.719
118 | C5A C34G C46U A70U | ≤ 0.5
119 | C5A U16C C22U | 0.612
120 | C5A C11G G41C | 0.561

Row | Variant | yeast fitness
121 | C5A G9C A36U G50A U59G | 0.542
122 | C5A C31A A37C C46U | ≤ 0.5
123 | C5A C46G C49A G67C | ≤ 0.5
124 | C5A U7C U32A G52C C55U C66U | ≤ 0.5
125 | C5A U26A A42C | ≤ 0.5
126 | C5A G10C C22U A43G G58C C66G | ≤ 0.5
127 | C5A U8G A37U G51A G52C U59C | 0.639
128 | C5A A20U C31U C61U U64A | ≤ 0.5
129 | C5A U16C C22U G63A | 0.553
130 | C5A C27A U28G C55U | ≤ 0.5
131 | C5A G41A A57C C62A | 0.54
132 | C5A C31A C55A C61A G63A | 0.671
133 | C5A A20C A57U | ≤ 0.5
134 | C5A G17C A57C | 0.551
135 | C5A G41C | 0.779
136 | C5A G17A C46A C55G | ≤ 0.5
137 | C5A C33G C34A A40C G67A | ≤ 0.5
138 | C5A U8C G10A A21G A45C G56C | ≤ 0.5
139 | C5A G23A C24U A36C | ≤ 0.5
140 | C5A G10U C30U A43C A69C | ≤ 0.5
141 | C5A C22G C49G | 0.563
142 | C5A U26A C66A | ≤ 0.5
143 | C5A C31G G63U | ≤ 0.5
144 | C5A C31G G56C G58C | ≤ 0.5

Row | Variant | yeast fitness
145 | C5A U7A G39A C60U C62A | ≤ 0.5
146 | C5A U16A A45G G50A C61U | ≤ 0.5
147 | C5A C24U U64C | 0.639
148 | C5A C31U G48C C55A A69C | ≤ 0.5
149 | C5A G23C G41C G50C | ≤ 0.5
150 | C5A U26C | 0.954
151 | C5A U16A G39A A45G G50A | ≤ 0.5
152 | C5A C34U C49A G52A | ≤ 0.5
153 | C5A C31G | 0.889
154 | C5A C31A | 0.971
155 | C5A C31U | 0.885
156 | C5A G48C A57U | ≤ 0.5
157 | C5A G48C A57G | 0.557
158 | C5A C29G A37G G41A A43U | ≤ 0.5
159 | C5A C27U G39C | ≤ 0.5
160 | C5A G18C G50A | ≤ 0.5
161 | C5A C29G G67C | 0.588
162 | C5A G10A A21C C24A A65C | ≤ 0.5
163 | C5A G18A G52A C55G | 0.526
164 | C5A U7C A65C | ≤ 0.5
165 | C5A U19A G38C | ≤ 0.5
166 | C5A C31U A69U | 0.786
167 | C5A U7C U19A G38C A42G | ≤ 0.5
